Test results taken from ChEMBL document CHEMBL2440113, “Synthesis, radiofluorination, and in vivo evaluation of novel fluorinated and iodinated radiotracers for PET imaging and targeted radionuclide therapy of melanoma” (J Med Chem, 2013).

What was measured:
[1] = Stability of the compound in saline after 6 hrs; format: physicochemical; details: read-out: Stability
Outline: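 Formulated radiotracer was kept in saline at room temperature; radiochemical purity was checked by analytical radio-HPLC over at least 6 h after preparation.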

[2] = test system: Heart; test: Biodistribution in heart of C57BL/6J mouse harboring mouse B16-Bl6 cells at 9 to 12 MBq, iv after 3 hrs by PET analysis; format: ADME, organism-based; details: in vivo
Outline: (§1)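 Ex vivo dissection in B16Bl6-bearing C57BL/6J mice (3x10⁵ cells s.c. right shoulder), done at day 10 or 14 after implantation. The ¹⁸F tracer was given i.v. at 9-12 MBq. Mice were killed by CO₂ at 1, 2 or 3 h. Tumor, organs and tissues were excised, weighed and gamma-counted, then decay-corrected and expressed as %ID/g. n=3-6 per group; mean ± SD.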

[3] = test system: Lung; test: Biodistribution in lung of C57BL/6J mouse harboring mouse B16-Bl6 cells at 9 to 12 MBq, iv after 3 hrs by PET analysis; format: ADME, organism-based; details: in vivo; outline: as §1
[4] = test system: Spleen; test: Biodistribution in spleen of C57BL/6J mouse harboring mouse B16-Bl6 cells at 9 to 12 MBq, iv after 3 hrs by PET analysis; format: ADME, organism-based; details: in vivo; outline: as §1
[5] = test system: Mus musculus; test: Biodistribution in small intestine of C57BL/6J mouse harboring mouse B16-Bl6 cells at 9 to 12 MBq, iv after 3 hrs by PET analysis; format: ADME, organism-based; details: in vivo; outline: as §1
[6] = test system: Stomach; test: Biodistribution in stomach of C57BL/6J mouse harboring mouse B16-Bl6 cells at 9 to 12 MBq, iv after 3 hrs by PET analysis; format: ADME, organism-based; details: in vivo
Outline: (§2)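 Ex vivo biodistribution. C57BL/6J mice bearing subcutaneous B16Bl6 tumours (3x10⁵ cells, shoulder), day 10 or 14, received [18F]tracer iv (9-12 MBq). They were killed by CO₂ at 1, 2 or 3 h. Tumours and organs were excised, weighed and gamma-counted. Results are decay-corrected % ID/g; ratios are tumour over tissue. n=3-6 per group; mean ± SD.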

[7] = test system: Zone of skin; test: Biodistribution in skin of C57BL/6J mouse harboring mouse B16-Bl6 cells at 9 to 12 MBq, iv after 3 hrs by PET analysis; format: ADME, organism-based; details: in vivo; outline: as §1
[8] = test system: Bone; test: Biodistribution in bones of C57BL/6J mouse harboring mouse B16-Bl6 cells at 9 to 12 MBq, iv after 3 hrs by PET analysis; format: ADME, organism-based, Bone element; details: in vivo; outline: as §1
[9] = test system: Muscle tissue; test: Biodistribution in muscle of C57BL/6J mouse harboring mouse B16-Bl6 cells at 9 to 12 MBq, iv after 3 hrs by PET analysis; format: ADME, organism-based; details: in vivo; outline: as §1
[10] = test system: Mus musculus; test: Biodistribution in tumor of C57BL/6J mouse harboring mouse B16-Bl6 cells at 9 to 12 MBq, iv after 3 hrs by PET analysis; format: ADME, organism-based, Neoplasm; details: in vivo; outline: as §2
[11] = test system: Heart; test: Biodistribution in heart of C57BL/6J mouse harboring mouse B16-Bl6 cells at 9 to 12 MBq, iv after 2 hrs by PET analysis; format: ADME, organism-based; details: in vivo; outline: as §1
[12] = test system: Pancreas; test: Biodistribution in pancreas of C57BL/6J mouse harboring mouse B16-Bl6 cells at 9 to 12 MBq, iv after 2 hrs by PET analysis; format: ADME, organism-based; details: in vivo; outline: as §1
[13] = test system: Mus musculus; test: Biodistribution in small intestine of C57BL/6J mouse harboring mouse B16-Bl6 cells at 9 to 12 MBq, iv after 2 hrs by PET analysis; format: ADME, organism-based; details: in vivo; outline: as §1
[14] = test system: Stomach; test: Biodistribution in stomach of C57BL/6J mouse harboring mouse B16-Bl6 cells at 9 to 12 MBq, iv after 2 hrs by PET analysis; format: ADME, organism-based; details: in vivo; outline: as §1
[15] = test system: Bone; test: Biodistribution in bones of C57BL/6J mouse harboring mouse B16-Bl6 cells at 9 to 12 MBq, iv after 2 hrs by PET analysis; format: ADME, organism-based, Bone element; details: in vivo; outline: as §1
[16] = test system: Nucleic Acid; test: Ratio of drug level in tumor to muscle in C57BL/6J mouse harboring mouse B16-Bl6 cells at 9 to 12 MBq, iv after 1 hr by PET analysis; format: ADME, organism-based; details: in vivo; outline: as §2
[17] = test system: Lung; test: Biodistribution in lung of C57BL/6J mouse harboring mouse B16-Bl6 cells at 9 to 12 MBq, iv after 1 hr by PET analysis; format: ADME, organism-based; details: in vivo; outline: as §1
[18] = test system: Kidney; test: Biodistribution in kidney of C57BL/6J mouse harboring mouse B16-Bl6 cells at 9 to 12 MBq, iv after 1 hr by PET analysis; format: ADME, organism-based; details: in vivo; outline: as §1
[19] = test system: Mus musculus; test: Biodistribution in cecum of C57BL/6J mouse harboring mouse B16-Bl6 cells at 9 to 12 MBq, iv after 1 hr by PET analysis; format: ADME, organism-based, Caecum; details: in vivo; outline: as §1
[20] = test system: Mus musculus; test: Biodistribution in small intestine of C57BL/6J mouse harboring mouse B16-Bl6 cells at 9 to 12 MBq, iv after 1 hr by PET analysis; format: ADME, organism-based; details: in vivo; outline: as §1
[21] = test system: Stomach; test: Biodistribution in stomach of C57BL/6J mouse harboring mouse B16-Bl6 cells at 9 to 12 MBq, iv after 1 hr by PET analysis; format: ADME, organism-based; details: in vivo; outline: as §1
[22] = test system: Zone of skin; test: Biodistribution in skin of C57BL/6J mouse harboring mouse B16-Bl6 cells at 9 to 12 MBq, iv after 1 hr by PET analysis; format: ADME, organism-based; details: in vivo; outline: as §1
[23] = test system: Liver; test: Biodistribution in liver of C57BL/6J mouse harboring mouse B16-Bl6 cells at 9 to 12 MBq, iv after 1 hr by PET analysis; format: ADME, organism-based; details: in vivo; outline: as §1
[24] = test system: Mus musculus; test: Biodistribution in eyes of C57BL/6J mouse harboring mouse B16-Bl6 cells at 9 to 12 MBq, iv after 1 hr by PET analysis; format: ADME, organism-based, Eye; details: in vivo; outline: as §1
[25] = test system: Mus musculus; test: Biodistribution in tumor of C57BL/6J mouse harboring mouse B16-Bl6 cells at 9 to 12 MBq, iv after 1 hr by PET analysis; format: ADME, organism-based, Neoplasm; details: in vivo; outline: as §2
[26] = test system: Mus musculus; test: Biodistribution in eye of C57BL/6J mouse harboring mouse B16-Bl6 cells at 8 to 12 MBq, iv after 1 hr by PET analysis; format: ADME, organism-based; details: in vivo
Outline: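 C57BL/6J mice were inoculated s.c. on the right shoulder with 3x10⁵ B16Bl6 cells in PBS under isoflurane, and imaged at day 10 or 14 (tumor volume 431.8 ± 154.3 mm³). The ¹⁸F tracer was given i.v. via tail vein, 8-12 MBq (methods: 9-12 MBq/0.15 mL). Under ketamine/xylazine i.p., a 25-min whole-body static PET scan ran at 1 h. ROI %ID/g = counts/g/min ÷ injected dose. n=2-8; mean ± SD.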

[27] = test system: Mus musculus; test: Biodistribution in tumor of C57BL/6J mouse harboring mouse B16-Bl6 cells at 8 to 12 MBq, iv after 1 hr by PET analysis; format: ADME, organism-based, Neoplasm; details: in vivo
Outline: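 Static whole-body PET at 1 h after tail-vein injection of [18F]tracer (9-12 MBq/0.15 mL) in C57BL/6J mice carrying subcutaneous B16Bl6 shoulder tumours (3x10⁵ cells), imaged day 10 or 14. Mice under ketamine/xylazine ip. 25 min acquisition, OSEM reconstruction. ROI % ID/g = counts/g/min ÷ injected dose; ratios = tumour % ID/g ÷ organ % ID/g. n=2-8; mean ± SD.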

[28] = test system: Mus musculus; test: Ratio of drug level in tumor to bone in C57BL/6J mouse harboring mouse B16-Bl6 cells at 9 to 12 MBq, iv after 3 hrs by PET analysis; details: in vivo

Structure (SMILES) | remaining at 6 h [1] | Drug uptake [2] | Drug uptake [3] | Drug uptake [4] | Drug uptake [5] | Drug uptake [6] | Drug uptake [7] | Drug uptake [8] | Drug uptake [9] | Drug uptake [10] | Drug uptake [11] | Drug uptake [12] | Drug uptake [13] | Drug uptake [14] | Drug uptake [15] | Ratio [16] | Drug uptake [17] | Drug uptake [18] | Drug uptake [19] | Drug uptake [20] | other results
CCN(CCNC(=O)c1cnc2cc(I)ccc2n1)CCOCCOCCOCCOCCOCCOCCOCC[18F] | > 99% | 3 % ID/g | 2.37 % ID/g | 2.35 % ID/g | 18.62 % ID/g | 5.39 % ID/g | 1.47 % ID/g | 3.61 % ID/g | 1.11 % ID/g | 6.76 % ID/g | 1.7 % ID/g | 1.56 % ID/g | 19.51 % ID/g | 7.35 % ID/g | 2.13 % ID/g | 9.48 | 1.75 % ID/g | 3.6 % ID/g | 6.37 % ID/g | 16.68 % ID/g | Drug uptake [21]: 5.87 % ID/g; Drug uptake [22]: 1.22 % ID/g; Drug uptake [23]: 2.02 % ID/g; Drug uptake [24]: 12.24 % ID/g; Drug uptake [25]: 9.81 % ID/g; Drug uptake [26]: 5.53 % ID/g; Drug uptake [27]: 6.63 % ID/g; Ratio [28]: 2.16
CCN(CCNC(=O)c1cnc2cc(I)ccc2n1)CCOCCOCCOCC[18F] | > 99% | 2.32 % ID/g | 1.6 % ID/g | 1.87 % ID/g | 3.91 % ID/g | 2.81 % ID/g | 1.05 % ID/g | 3.27 % ID/g | 0.81 % ID/g | 11.55 % ID/g | 2.14 % ID/g | 1.33 % ID/g | 4.28 % ID/g | 2.48 % ID/g | 1.96 % ID/g | 12.12 | 1.86 % ID/g | 3.46 % ID/g | 7.27 % ID/g | 7.58 % ID/g | Drug uptake [21]: 4.41 % ID/g; Drug uptake [22]: 1.44 % ID/g; Drug uptake [23]: 2.56 % ID/g; Drug uptake [24]: 18.36 % ID/g; Drug uptake [25]: 14.05 % ID/g; Drug uptake [26]: 10.5 % ID/g; Drug uptake [27]: 14.33 % ID/g; Ratio [28]: 3.7
